Legend:
Conditions in all cases: Homo sapiens
MT4 [1] = assay: Anti-HIV-1 activity evaluated in vitro on MT-4 cells; format: functional, cell-based
Procedure, shortened: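 MT4 cells (RPMI, 10% fetal calf serum) infected with HIV-1 IIIB at a dose killing 90% of cells by day 5. Compounds in DPBS added after viral adsorption. Protection from the viral cytopathic effect read by MTT viability assay. IC50 derived from curves of protection percentage against drug concentration.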

CEM-SS [2] = assay: Anti-HIV-1 activity evaluated in vitro on CEM-SS cells; format: functional, cell-based
Procedure, shortened: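 CEM-SS cells (RPMI, 10% fetal calf serum) infected with HIV-1 LAI grown in CEM-SS cells. Galactolipids in DPBS (or as phospholipid/cholesterol liposomes) added after viral adsorption. After 5 days, reverse transcriptase activity in supernatant measured, and inhibition calculated against untreated infected cells. IC50 taken from median-effect plot of dose-effect data. Triplicate per concentration, experiment repeated twice.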

MT4 [3] = assay: Cytotoxicity was evaluated in vitro on MT-4 cells; format: functional
Procedure, shortened: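 Uninfected MT4 cells incubated 5 days at 37 °C with various concentrations of galactolipid in DPBS. Proliferation and viability read by colorimetric MTT assay.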

CEM-SS [4] = assay: Cytotoxicity was evaluated in vitro on CEM-SS cells; format: functional

Row | IC50 (CEM-SS [2]) | Structure (SMILES) | IC50 (MT4 [1]) | CC50 (MT4 [3]) | CC50 (CEM-SS [4])
1 | > 100 µM | CCCCCCCCCCCCCC(=O)NC(CO[C@@H]1O[C@H](CO)[C@H](O)[C@H](O)[C@H]1O)C(=O)NCCO (stereo not given in full) | > 100 µM | > 100 µM | > 100 µM
2 | > 18 µM | O=C(O)CCCCCCCCCCC(=O)N(CCCCCCCC(F)(F)C(F)(F)C(F)(F)C(F)(F)C(F)(F)C(F)(F)C(F)(F)C(F)(F)F)CCO[C@@H]1O[C@H](CO)[C@H](O)[C@H](O)[C@H]1O | > 18 µM | > 18 µM | > 18 µM
3 | > 100 µM | CCCCCCCCCCCCCCNC(=O)C(CO[C@@H]1O[C@H](CO)[C@H](O)[C@H](O)[C@H]1O)NP(=O)(O)OC (stereo not given in full) | > 100 µM | > 100 µM | > 100 µM
4 | 50 µM | CCCCCCCCCCCCCCNC(=O)C(CO[C@@H]1O[C@H](CO)[C@H](O)[C@H](O)[C@H]1O)NC(=O)CCC(=O)NCCS(=O)(=O)O (stereo not given in full) | > 100 µM | > 100 µM | > 100 µM
5 | 60 µM | CCCCCCCCCCCCCCNC(=O)C(N)CO[C@@H]1O[C@H](CO)[C@H](O)[C@H](O)[C@H]1O (stereo not given in full) |  |  | 
6 | 10 µM | CCCCCCCCCCCCCC(=O)NC(CO[C@@H]1O[C@H](CO)[C@H](O)[C@H](O)[C@H]1O)C(=O)NCCOS(=O)(=O)O (stereo not given in full) | 20 µM | > 100 µM | > 100 µM
7 | > 100 µM | O=C(O)CCCCCCCCCCCNC(=O)C(CO[C@@H]1O[C@H](CO)[C@H](O)[C@H](O)[C@H]1O)NC(=O)CCC(=O)O (stereo not given in full) | > 100 µM | > 100 µM | > 100 µM
8 | > 100 µM | CCCCCCCCCCCCCCNC(=O)C(CO[C@@H]1O[C@H](CO)[C@H](O)[C@H](O)[C@H]1O)NC(=O)CCC(=O)O (stereo not given in full) | > 100 µM | > 100 µM | > 100 µM
9 | > 100 µM | CCCCCCCCCCCCCCNC(=O)C(CO[C@@H]1O[C@H](CO)[C@H](O)[C@H](O)[C@H]1O)NC(=O)CCCCCCCCCCC(=O)O (stereo not given in full) | > 100 µM | > 100 µM | > 100 µM
10 | 20 µM | CCCCCCCCCCCCCC(=O)NC(CO[C@@H]1O[C@H](CO)[C@H](O)[C@H](O)[C@H]1O)C(=O)O (stereo not given in full) | > 100 µM | > 100 µM | > 100 µM
11 | > 100 µM | NC(CO[C@@H]1O[C@H](CO)[C@H](O)[C@H](O)[C@H]1O)C(=O)NCCCCCCCCCCCC(=O)O (stereo not given in full) | > 100 µM | > 100 µM | > 100 µM
12 | 40 µM | NC(CO[C@@H]1O[C@H](CO)[C@H](O)[C@H](O)[C@H]1O)C(=O)NCCCCCCCCCCCC(F)(F)C(F)(F)C(F)(F)C(F)(F)C(F)(F)C(F)(F)F (stereo not given in full) |  |  | 
13 | 32 µM | CCCCCCCCCCCCCC(=O)NCC(NC(=O)CCCCCCCCCCCCC)C(=O)NCCN(CCNC(=O)C(O)C(O)C(O[C@@H]1O[C@H](CO)[C@H](O)[C@H](O)C1O)C(O)CO)CCNC(=O)C(O)C(O)C(O[C@@H]1O[C@H](CO)[C@H](O)[C@H](O)[C@H]1O)C(O)CO (stereo not given in full) | 33 µM | 38 µM | 44 µM
14 | > 100 µM | CCCCCCCCCCCCCC(=O)NCC(NC(=O)CCCCCCCCCCCCC)C(=O)NCCNC(=O)C(O)C(O)C(O[C@@H]1O[C@H](CO)[C@H](O)[C@H](O)[C@H]1O)C(O)CO (stereo not given in full) | > 100 µM | > 100 µM | > 100 µM
